This is a sample that favours compounds with a hit; in the whole collection about 3.1% have one here.
V-ATPase pH: yeast V-ATPase proton transport regulation by pHLuorin | actives 0.37% (n = 350,000) | S. cerevisiae, pHLuorin cytosolic pH fluorescence | response, % at 10 µM; in the data active = response mostly above about 7.3%, no sharp cut-off; inactive = mostly below about 5.4%; note: actives read high
MPTP inh: blocks calcium-induced mitochondrial swelling. isolated mouse mitochondria, Ca2+ swelling absorbance, 30 min. inhibition, % at 10 µM. actives 1.4% (n = 360,000). AID 602449;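 active = inhibition of 50% or more, scaled per plate between neutral and stimulator controls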
ADAM10 inh: inhibitors of human ADAM10. AID 720582. inhibition, % at 7 µM. recombinant ADAM10, EDANS/DABCYL FRET peptide cleavage, 3 h. O14672. actives 0.62% (n = 370,000);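 active = inhibition above a per-campaign cutoff equal to the mean of compounds falling between control-based bounds plus 3 SD, cut at about 20% in these data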
Lipid droplet: hepatic lipid droplet formation modulation; AML12 mouse hepatocytes, oleate lipid droplets, BODIPY imaging; inhibition, % at 6.5 µM; actives 0.4% (n = 240,000); AID 1656;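 active = lipid droplet intensity inhibited by at least 50%, with more than 500 cells counted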
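Test system: AML12 mouse liver cells; schedule: overnight exposure; technique: high-content imaging of BODIPY-stained droplets and DAPI nuclei; read-out: % inhibition of corrected integrated BODIPY droplet signal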
ADAM17 inh: inhibitors of human ADAM17. P78536. recombinant ADAM17, EDANS/DABCYL FRET peptide cleavage. inhibition, % at 6.95 µM. actives 0.83% (n = 370,000). AID 720648;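 active = inhibition above the mean of compounds lying between control limits plus 3 SD, set per campaign, cut at about 8.5% in these data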
Target sequence (P78536 215-824 limits assumed): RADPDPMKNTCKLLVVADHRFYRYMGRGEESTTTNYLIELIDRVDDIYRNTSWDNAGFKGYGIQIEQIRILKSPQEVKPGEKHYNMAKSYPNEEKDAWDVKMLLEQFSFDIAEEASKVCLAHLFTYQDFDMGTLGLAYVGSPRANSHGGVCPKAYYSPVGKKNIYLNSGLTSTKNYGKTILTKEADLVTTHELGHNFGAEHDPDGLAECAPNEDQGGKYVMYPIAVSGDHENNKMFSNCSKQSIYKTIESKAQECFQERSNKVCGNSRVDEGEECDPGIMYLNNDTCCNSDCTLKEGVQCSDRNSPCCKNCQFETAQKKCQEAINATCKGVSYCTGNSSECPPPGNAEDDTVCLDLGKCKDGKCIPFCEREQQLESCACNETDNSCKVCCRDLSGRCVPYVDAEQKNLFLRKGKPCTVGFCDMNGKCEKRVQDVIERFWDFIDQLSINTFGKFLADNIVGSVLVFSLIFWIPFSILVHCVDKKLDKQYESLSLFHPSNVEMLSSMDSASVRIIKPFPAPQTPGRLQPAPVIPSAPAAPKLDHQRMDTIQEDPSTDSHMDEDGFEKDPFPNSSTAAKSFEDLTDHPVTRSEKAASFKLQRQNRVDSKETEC
aDG glyco act: alpha-DG glycosylation activation; actives 0.22% (n = 360,000); activation, % at 10 µM; AID 624168; Pro5-aDG cells, alpha-DG glycosylation AlphaScreen (IIH6); 0% Pro5, 100% B10-LARGE cell signal;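 active = activation of at least 8% versus controls, or a plate z-score of at least 8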;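 note: Pro5 are CHO cells carrying HIG-tagged alpha-DG that lacks glycosylation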
ADAM10 ctr: ADAM10 inhibition, counter-screen for ADAM17 exosite hits | shares compounds with ADAM17 inh | recombinant ADAM10, EDANS/DABCYL FRET peptide cleavage, 3 h | inhibition, % at 6.95 µM | actives 47% (n = 2,900);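 active = mean inhibition over the triplicate runs exceeds the activity threshold set in the earlier primary screen, cut at about 20% in these data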
ADAM17 confirm: human ADAM17 inhibition, confirmation; inhibition, % at 6.95 µM; AID 743257; recombinant ADAM17, EDANS/DABCYL QFRET peptide cleavage; actives 65% (n = 2,900); shares compounds with ADAM17 inh;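 active = mean inhibition across replicates above the hit cutoff set in the primary screen, cut at about 8.5% in these data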
A number is an active result; – = inactive; · = not tested or not shown.

SMILES	V-ATPase pH	MPTP inh	ADAM10 inh	Lipid droplet	ADAM17 inh	aDG glyco act	ADAM10 ctr	ADAM17 confirm
S=C(NCc1cccs1)Nc1ccccc1Cl	–	–	–	–	–	–	·	·
Cc1cc(F)ccc1-c1cc(C(=O)NCc2ccc(C(F)(F)F)cc2)[nH]n1	·	–	–	·	11	–	24	13
COc1cccc(N=C2SC(C(=O)Nc3ccc(F)cc3)CC(=O)N2C)c1 (stereo unspecified)	–	–	–	–	10.3	–	25.1	10.5
CCCCOc1ccc(NC(=O)Nc2nnc(C)s2)cc1	–	–	–	–	–	–	·	·
O=[N+]([O-])c1ccc(O)c(C=Nc2ccc3c(c2)OCO3)c1	–	–	–	–	–	–	·	·
O=C(Nc1ccccc1)Nc1c(-c2ccc(F)cc2)nc2ncccn12	·	·	–	·	–	·	·	·
COc1ccc2c(c1)N=CN1CCc3c([nH]c4ccccc34)C3=NCC[C@@]321	·	·	–	·	–	·	·	·
Cc1ccc(-n2c(Cc3cccs3)nnc2SCc2ccc(Br)cc2)cc1	·	·	–	·	–	·	·	·
CCN(C(=O)C1=COCCO1)c1nc2c(C)cccc2s1	–	–	–	·	9.3	–	–	–
CCN(CC)C(=O)CC[C@@H]1CC[C@]2(CCCN(C(=O)c3ccco3)C2)O1	·	·	–	·	–	·	·	·
O=C(OC(C(=O)Nc1cc(Cl)cc(Cl)c1)c1ccccc1)C1=COCCO1 (stereo unspecified)	–	–	–	–	9.8	–	31.2	15.5
COc1ccc(CN2C(=O)[C@@](O)(c3cccn3C)c3cc(F)ccc32)cc1	·	·	–	·	–	·	·	·
S=c1[nH]nc(COc2ccc(Cl)cc2)n1C1CCCCC1	–	–	–	–	11	–	–	–
COC(=O)[C@]12C[C@H](CC(=O)NCc3cccc4ccccc34)C(=O)N(Cc3cccc4ccccc34)C1=C[C@H](C(C)C)O[C@@H]2C1CC1	·	·	–	·	–	·	·	·
CC(C)CNC(=O)Nc1ccc(F)c(Cl)c1	–	–	–	–	–	–	·	·
COc1ccc(C(=O)N(Cc2sccc2C)C2CCS(=O)(=O)C2)cc1 (stereo unspecified)	–	–	–	–	9.1	–	–	–
COc1cc(OC)cc(N(C(=O)C2COc3ccccc3O2)C(C(=O)NC2CCCCC2)c2ccc(O)cc2)c1 (stereo unspecified)	–	–	–	–	11.1	–	–	10.0
S=C(NCCc1ccccn1)Nc1ccc(Cl)c(Cl)c1	–	–	–	–	–	–	·	·
C/C(=N\Nc1ncc(Cl)cc1Cl)c1ccc(OC(F)F)cc1	–	–	–	–	–	–	·	·
COc1ccc([N+](=O)[O-])cc1NC(=O)CSCc1ccc(Br)cc1	–	–	–	–	–	–	·	·
COc1cc(/C=N/n2c(-c3ccc4c(c3)NC(=O)CO4)csc2=Nc2cccc(C)c2)ccc1O	–	–	–	–	9.3	–	–	9.8
Cc1ccccc1NC(=O)c1[nH]cnc1C(=O)NN	–	–	–	–	13	–	–	–
Nc1ccc2cc3ccc(N)cc3nc2c1	·	·	–	·	–	·	·	·
CCOC(=O)[C@]12CCCCC/C=C\1N(CCc1ccc(Cl)cc1)C(=O)[C@H]2CC(=O)NCc1ccccc1	·	·	–	·	11	·	25	12
CC(=O)Nc1c(-c2ccc(C(F)(F)F)cc2)nc2ncccn12	·	·	–	·	–	·	·	·
SMILES	V-ATPase pH	MPTP inh	ADAM10 inh	Lipid droplet	ADAM17 inh	aDG glyco act	ADAM10 ctr	ADAM17 confirm
COc1ccc(NC(=O)CSc2nc(C)cc(=O)[nH]2)cc1OC	·	·	–	·	–	·	·	·
Cn1nc(-c2ccccc2)c(CSc2ccccc2)c1Cl	–	–	–	–	9.3	–	–	9.3
COc1ccc2c(c1)CCCN2C(=O)C1CCCN(S(=O)(=O)c2cc(OC)ccc2OC)C1 (stereo unspecified)	·	·	–	·	–	·	·	·
COc1ccc(NC(=O)c2cccc(N3C(=O)C4C5CCC(C5)C4C3=O)c2)cc1 (stereo unspecified)	–	–	–	–	11	–	–	–
Cn1cc([N+](=O)[O-])c(C(=O)NNC(=O)c2ccc([N+](=O)[O-])cc2)n1	–	–	–	–	8.8	–	–	–
COc1ccc(NC(=O)c2cc3sccc3n2Cc2ccc(F)cc2)cc1OC	–	–	–	·	9.8	–	–	–
CCN(CC)S(=O)(=O)c1cccc(NC(=O)CC2CCCC2)c1	–	–	–	–	–	–	·	·
O=C(Nc1ccc(F)cc1)Nc1c(-c2ccc(C(F)(F)F)cc2)nc2ncccn12	·	·	–	·	–	·	·	·
O=S1(=O)CCOC[C@H](Cc2ccccc2)N1Cc1cccc(C(F)(F)F)c1	–	–	–	·	11	–	–	–
C=CCNc1cccc(Br)c1	–	–	–	·	9.1	–	–	–
Cc1ccc(-c2nnn(CCC(=O)N3CCCCC3C)n2)cc1 (stereo unspecified)	–	–	–	·	9.5	–	–	–
O=C(CNC1CCCCCC1)Nc1ccccc1N1CCCCC1	–	–	–	·	–	–	·	·
C[C@H](CO)N1C[C@H](C)[C@@H](CN(C)S(=O)(=O)c2ccccc2)Oc2c(NC(=O)Nc3ccc(C(F)(F)F)cc3)cccc2C1=O	–	–	–	·	–	–	·	·
CC1(C(=O)Nc2ccc3c(c2)OCCO3)CCC(=O)N1C1CC1 (stereo unspecified)	·	–	–	·	–	–	·	·
COc1ccc(CCC(=O)NNC(=O)c2cc(Cl)ccc2OC)cc1	–	–	–	–	8.8	–	–	–
CC(C)(C)NS(=O)(=O)c1ccc(CCC(=O)Nc2cc(Cl)ccc2Oc2ccccc2)cc1	–	–	–	–	9.7	–	33	19
Nc1ncc2c(n1)-c1cc(Cl)ccc1SC2	–	–	–	–	10	–	–	–

Assay outcomes (PubChem)
